Calls of active or inactive are those of the source. The calls are words filed in the database; no cut-off is given here.
Tests used:
Type in all cases: functional
[1] = tested on: Radical scavenging activity; assay: Antioxidant activity assessed as DPPH radical scavenging activity at 20 uM after 30 mins
Procedure, shortened: (§1)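 DPPH scavenging: test sample in EtOH added to 0.1 M acetic acid buffer pH 5.5 plus 0.5 mM DPPH EtOH solution (stock); stood 30 min at room temperature; absorbance read at 517 nm, activity given as change in optical density. Standards alpha-tocopherol and L-cysteine.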

[2] = tested on: Radical scavenging activity; assay: Antioxidant activity assessed as DPPH radical scavenging activity at 40 uM after 30 mins; procedure, shortened: as §1
[3] = tested on: Radical scavenging activity; assay: Antioxidant activity assessed as DPPH radical scavenging activity at 80 uM after 30 mins; procedure, shortened: as §1
[4] = tested on: Radical scavenging activity; assay: Antioxidant activity assessed as DPPH radical scavenging activity at 10 uM after 30 mins; procedure, shortened: as §1
[5] = Antioxidant activity at 0.5 mM by ferric-thiocyanate method
Procedure, shortened: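 Linoleic acid peroxidation (ferric thiocyanate): sample (final 0.5 mM) with linoleic acid in EtOH/0.05 M phosphate buffer pH 7.0, kept dark at 40 °C for 5 days; aliquot diluted in 75% EtOH, ammonium thiocyanate and ferrous chloride in HCl added, absorbance at 500 nm read at 3 min. Control lacked compound; alpha-tocopherol and BHA standards.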

SMILES | deltaA [1] | deltaA [2] | deltaA [3] | deltaA [4] | Activity [5]
N[C@@H](CS)C(=O)O | 0.161 | 0.355 | 0.754 | – | –
Cc1c(C)c2c(c(C)c1O)CC[C@@](C)(CCC[C@H](C)CCC[C@H](C)CCCC(C)C)O2 | 0.471 | 0.934 | – | 0.252 | –
CC(C)c1cc2c(cc1O)[C@@]1(C)CCCC(C)(C)[C@@H]1CC2 | 0.081 | 0.153 | 0.255 | – | Active
COc1ccc(O)c(C(C)(C)C)c1.COc1ccc(O)cc1C(C)(C)C | – | – | – | – | Active
